# Laboratory results as given in publication PMC9933479 (ACS Omega, 2023).
# What was measured:
# Assay in all cases: MTT assay, cytotoxicity/growth inhibition
# [1] = test system: A549 (lung carcinoma); format: cell-based, human; conditions: for Cytotoxic Activity (% Growth Inhibition): A549, 20 μM concentration, MTT, 48 h, 20 µM; for IC50 / inhibition at 20 µM: Homo sapiens; for IC50: A549; for inhibition at 20 µM: A549, 48 h, read-out: Cytotoxic Activity (% Growth Inhibition), A549, 20 μM concentration, MTT, 48 h
# In short: (§1)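 Cells were grown in RPMI (A549, HCT-116, PC-3) or DMEM (MCF-7) with 10% FBS at 37 °C and 5% CO2. Seeding per well was […] and PC-3 8 × 10^4 cells. […] MTT 250 μg/mL, 4 h; DMSO; A570; triplicate; mean ± SE.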
# [2] = test system: MCF-7 (breast carcinoma); format: cell-based; conditions: Homo sapiens; for IC50: MCF7; for inhibition at 20 µM: MCF7, 48 h, read-out: Cytotoxic Activity (% Growth Inhibition)
# In short: as §1
# [3] = test system: PC-3 (prostate carcinoma); format: cell-based; conditions: Homo sapiens; for inhibition at 20 µM: 48 h, read-out: Cytotoxic Activity (% Growth Inhibition)
# In short: as §1
# [4] = test system: HCT-116 (colon carcinoma); format: cell-based; conditions: Homo sapiens; for IC50: HCT-116; for inhibition at 20 µM: HCT-116, 48 h, read-out: Cytotoxic Activity (% Growth Inhibition)
# In short: as §1
SMILES,Cytotoxic Activity (% Growth Inhibition) [1],IC50 [1],inhibition at 20 µM [1],IC50 [2],inhibition at 20 µM [2],IC50 [3],inhibition at 20 µM [3],IC50 [4],inhibition at 20 µM [4]
"C=C1CC[C@@H]2[C@](C)(CO)[C@H](O)CC[C@@]2(C)[C@@H]1C/C=C1/C(=O)OC[C@H]1O [Compound 1, Andrographolide, reference compound]",21.64 ± 0.22%,> 20 µM,21%,> 20 µM,42.93 ± 0.05%,> 20 µM,0%,> 20 µM,4.86 ± 0.25%
"C[C@@]12COC(c3ccccc3)O[C@@H]1CC[C@]1(C)C2CC=C(COC(=O)c2ccccc2)[C@H]1/C=C/C1=CCOC1=O (stereo partly drawn) [Compound 8a, ((4aR,6aR,7S,10bR)-6a,10b-Dimethyl-7-((E)-2-(2-oxo-2,5-dihydrofuran-3-yl)vinyl)-3-phenyl-4a,5,6,6a,7,10,10a,10b-octahydro-1H-naphtho[2,1-d][1,3]dioxin-8-yl)methyl Benzoate]",72.82 ± 0.05%,10.6 µM,72%,> 20 µM,9.68 ± 0.14%,> 20 µM,0%,> 20 µM,21.12 ± 0.19%
"COc1cccc(C(=O)OCC2=CCC3[C@]4(C)COC(c5ccccc5)O[C@@H]4CC[C@@]3(C)[C@@H]2/C=C/C2=CCOC2=O)c1 (stereo partly drawn) [Compound 8b, ((4aR,6aR,7S,10bR)-6a,10b-Dimethyl-7-((E)-2-(2-oxo-2,5-dihydrofuran-3-yl)vinyl)-3-phenyl-4a,5,6,6a,7,10,10a,10b-octahydro-1H-naphtho[2,1-d][1,3]dioxin-8-yl)methyl 3-Methoxybenzoate]",48.88 ± 0.17%,–,< 52%,–,6.04 ± 0.12%,–,0%,–,11.72 ± 0.11%
"C[C@@]12COC(c3ccccc3)O[C@@H]1CC[C@]1(C)C2CC=C(COC(=O)c2cccc(F)c2)[C@H]1/C=C/C1=CCOC1=O (stereo partly drawn) [Compound 8c, ((4aR,6aR,7S,10bR)-6a,10b-Dimethyl-7-((E)-2-(2-oxo-2,5-dihydrofuran-3-yl)vinyl)-3-phenyl-4a,5,6,6a,7,10,10a,10b-octahydro-1H-naphtho[2,1-d][1,3]dioxin-8-yl)methyl 3-Fluorobenzoate]",–,–,41.7 ± 0.45%,–,2.06 ± 0.04%,–,0%,–,19.3 ± 0.37%
"C[C@@]12COC(c3ccccc3)O[C@@H]1CC[C@]1(C)C2CC=C(COC(=O)c2cccc(Cl)c2)[C@H]1/C=C/C1=CCOC1=O (stereo partly drawn) [Compound 8d, ((4aR,6aR,7S,10bR)-6a,10b-Dimethyl-7-((E)-2-(2-oxo-2,5-dihydrofuran-3-yl)vinyl)-3-phenyl-4a,5,6,6a,7,10,10a,10b-octahydro-1H-naphtho[2,1-d][1,3]dioxin-8-yl)methyl 3-Chlorobenzoate]",–,–,30.11 ± 0.11%,–,2.4 ± 0.084%,–,0%,–,0%
"C[C@@]12COC(c3ccccc3)O[C@@H]1CC[C@]1(C)C2CC=C(COC(=O)c2cccc(Br)c2)[C@H]1/C=C/C1=CCOC1=O (stereo partly drawn) [Compound 8e, ((4aR,6aR,7S,10bR)-6a,10b-Dimethyl-7-((E)-2-(2-oxo-2,5-dihydrofuran-3-yl)vinyl)-3-phenyl-4a,5,6,6a,7,10,10a,10b-octahydro-1H-naphtho[2,1-d][1,3]dioxin-8-yl)methyl 3-Bromobenzoate]",–,–,31.59 ± 0.23%,–,0%,–,0%,–,0%
"C[C@@]12COC(c3ccccc3)O[C@@H]1CC[C@]1(C)C2CC=C(COC(=O)c2cccc(I)c2)[C@H]1/C=C/C1=CCOC1=O (stereo partly drawn) [Compound 8f, ((4aR,6aR,7S,10bR)-6a,10b-Dimethyl-7-((E)-2-(2-oxo-2,5-dihydrofuran-3-yl)vinyl)-3-phenyl-4a,5,6,6a,7,10,10a,10b-octahydro-1H-naphtho[2,1-d][1,3]dioxin-8-yl)methyl 3-Iodobenzoate]",–,–,30.98 ± 0.25%,–,0%,–,0%,–,33.25 ± 0.11%
"C[C@@]12COC(c3ccccc3)O[C@@H]1CC[C@]1(C)C2CC=C(COC(=O)c2ccoc2)[C@H]1/C=C/C1=CCOC1=O (stereo partly drawn) [Compound 8g, ((4aR,6aR,7S,10bR)-6a,10b-Dimethyl-7-((E)-2-(2-oxo-2,5-dihydrofuran-3-yl)vinyl)-3-phenyl-4a,5,6,6a,7,10,10a,10b-octahydro-1H-naphtho[2,1-d][1,3]dioxin-8-yl)methyl Furan-3-carboxylate]",–,–,40.95 ± 0.39%,–,0%,–,25 ± 0.58%,–,0%
"C[C@@]12COC(c3ccccc3)O[C@@H]1CC[C@]1(C)C2CC=C(COC(=O)c2cccc(C(F)(F)F)c2)[C@H]1/C=C/C1=CCOC1=O (stereo partly drawn) [Compound 8h, ((4aR,6aR,7S,10bR)-6a,10b-Dimethyl-7-((E)-2-(2-oxo-2,5-dihydrofuran-3-yl)vinyl)-3-phenyl-4a,5,6,6a,7,10,10a,10b-octahydro-1H-naphtho[2,1-d][1,3]dioxin-8-yl)methyl 3-(Trifluoromethyl)benzoate]",69.48 ± 0.42%,–,69%,–,0%,–,54 ± 0.62%,–,4.8 ± 0.02%
"Cc1cccc(C(=O)OCC2=CCC3[C@]4(C)COC(c5ccccc5)O[C@@H]4CC[C@@]3(C)[C@@H]2/C=C/C2=CCOC2=O)c1 (stereo partly drawn) [Compound 8i, ((4aR,6aR,7S,10bR)-6a,10b-Dimethyl-7-((E)-2-(2-oxo-2,5-dihydrofuran-3-yl)vinyl)-3-phenyl-4a,5,6,6a,7,10,10a,10b-octahydro-1H-naphtho[2,1-d][1,3]dioxin-8-yl)methyl 3-Methylbenzoate]",67.66 ± 0.23%,–,68%,–,4.37 ± 0.01%,–,0%,–,4.35 ± 0.54%
"COc1cc(OC)cc(C(=O)OCC2=CCC3[C@]4(C)COC(c5ccccc5)O[C@@H]4CC[C@@]3(C)[C@@H]2/C=C/C2=CCOC2=O)c1 (stereo partly drawn) [Compound 8j, ((4aR,6aR,7S,10bR)-6a,10b-Dimethyl-7-((E)-2-(2-oxo-2,5-dihydrofuran-3-yl)vinyl)-3-phenyl-4a,5,6,6a,7,10,10a,10b-octahydro-1H-naphtho[2,1-d][1,3]dioxin-8-yl)methyl 3,5-Dimethoxybenzoate]",51 ± 0.48%,–,< 52%,–,48 ± 0.91%,–,55.8 ± 0.49%,–,47.2 ± 0.75%
"COc1cc(C(=O)OCC2=CCC3[C@]4(C)COC(c5ccccc5)O[C@@H]4CC[C@@]3(C)[C@@H]2/C=C/C2=CCOC2=O)cc(OC)c1OC (stereo partly drawn) [Compound 8k, ((4aR,6aR,7S,10bR)-6a,10b-Dimethyl-7-((E)-2-(2-oxo-2,5-dihydrofuran-3-yl)vinyl)-3-phenyl-4a,5,6,6a,7,10,10a,10b-octahydro-1H-naphtho[2,1-d][1,3]dioxin-8-yl)methyl 3,4,5-Trimethoxybenzoate]",–,–,20.4 ± 0.73%,–,46 ± 0.77%,–,5.6 ± 0.59%,–,50 ± 0.62%
"COc1ccc(C(=O)OCC2=CCC3[C@]4(C)COC(c5ccccc5)O[C@@H]4CC[C@@]3(C)[C@@H]2/C=C/C2=CCOC2=O)cc1Cl (stereo partly drawn) [Compound 8l, ((4aR,6aR,7S,10bR)-6a,10b-Dimethyl-7-((E)-2-(2-oxo-2,5-dihydrofuran-3-yl)vinyl)-3-phenyl-4a,5,6,6a,7,10,10a,10b-octahydro-1H-naphtho[2,1-d][1,3]dioxin-8-yl)methyl 3-Chloro-4-methoxybenzoate]",61.6 ± 0.83%,–,< 60%,–,51 ± 0.5%,–,62 ± 0.97%,–,36.2 ± 0.8%
"C[C@@]12COC(c3ccccc3)O[C@@H]1CC[C@]1(C)C2CC=C(COC(=O)c2ccc(Br)cc2F)[C@H]1/C=C/C1=CCOC1=O (stereo partly drawn) [Compound 8m, ((4aR,6aR,7S,10bR)-6a,10b-Dimethyl-7-((E)-2-(2-oxo-2,5-dihydrofuran-3-yl)vinyl)-3-phenyl-4a,5,6,6a,7,10,10a,10b-octahydro-1H-naphtho[2,1-d][1,3]dioxin-8-yl)methyl 4-Bromo-2-fluorobenzoate]",–,–,–,–,44 ± 0.24%,–,0%,–,30.4 ± 0.9%
"C[C@@]12COC(c3ccccc3)O[C@@H]1CC[C@]1(C)C2CC=C(COC(=O)c2ccccc2C(F)(F)F)[C@H]1/C=C/C1=CCOC1=O (stereo partly drawn) [Compound 8n, ((4aR,6aR,7S,10bR)-6a,10b-Dimethyl-7-((E)-2-(2-oxo-2,5-dihydrofuran-3-yl)vinyl)-3-phenyl-4a,5,6,6a,7,10,10a,10b-octahydro-1H-naphtho[2,1-d][1,3]dioxin-8-yl)methyl 2-(Trifluoromethyl)benzoate]",–,–,18 ± 1.4%,–,55 ± 0.69%,–,55 ± 0.56%,–,31.3 ± 0.89%
"COc1cc(C(=O)OCC2=CCC3[C@](C)(CO)[C@H](O)CC[C@@]3(C)[C@@H]2/C=C/C2=CCOC2=O)cc(OC)c1OC (stereo partly drawn) [Compound 9k, ((1S,5R,6R,8aR)-6-Hydroxy-5-(hydroxymethyl)-5,8a-dimethyl-1-((E)-2-(2-oxo-2,5-dihydrofuran-3-yl)vinyl)-1,4,4a,5,6,7,8,8a-octahydronaphthalen-2-yl)methyl 3,4,5-Trimethoxybenzoate]",–,–,29.4 ± 0.82%,–,41 ± 0.87%,–,–,–,19.8 ± 0.68%
